Experimental data published in ChEMBL document CHEMBL4765327, “Design and synthesis of thiourea-based derivatives as Mycobacterium tuberculosis growth and enoyl acyl carrier protein reductase (InhA) inhibitors” (Eur J Med Chem, 2020).

Tests used:
[1] = system: Mycobacterium tuberculosis; experiment: Antimycobacterial activity against Mycobacterium tuberculosis H37Rv assessed as inhibition of microbial growth incubated for 1 week by alamar blue based assay; format: functional; details: 168 h, time 1 weeks
Outline: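 M. tuberculosis H37Rv by Microplate Alamar Blue Assay; MIC reported in μg/mL, with isoniazid, rifampicin and ethambutol run as standard drugs.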

[2] = system: Mycobacterium tuberculosis; experiment: Antimycobacterial activity against Mycobacterium tuberculosis H37Rv infected in mouse primary macrophage cells assessed as reduction in colony forming unit at 10 uM incubated for 48 hrs followed by macrophage lysis and measured after 3 weeks by alamar blue based serial dilution method; format: functional; details: time 23 day
Outline: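 Macrophages infected with M. tuberculosis, then exposed to compounds at 10 μM final for two days; bacteria suspended in 7H9 broth, serially diluted, plates incubated at 37 °C and growth read after three weeks.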

[3] = system: Mycobacterium tuberculosis; experiment: Antimycobacterial activity against Mycobacterium tuberculosis H37Rv assessed as reduction in colony forming unit at 1 to 10 ug/ml incubated for 7 days in nutrient starvation medium by alamar blue based serial dilution method; format: functional; details: dose 1-10 µg/ml; time 7 day
Outline: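 Culture starved in PBS at 37 °C for six weeks, then exposed to compounds, isoniazid or rifampicin at 10 μg/ml for seven days; persisters counted by MPN assay.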

[4] = Cytotoxicity against mouse RAW264.7 cells assessed as reduction in cell viability at 50 ug/ml incubated for 72 to 96 hrs by MTT assay; format: cell-based; details: at 50 µg/mL, time 72-96 hrs, read-out: INH
[5] = target: T1, Enoyl-[acyl-carrier-protein] reductase [NADH] (Mycobacterium tuberculosis, UniProt P9WGR1); experiment: Inhibition of recombinant Mycobacterium tuberculosis His6-tagged InHA expressed in Escherichia coli BL21 using trans-2-dodecenoyl-Coenzyme A as substrate
T1 sequence (P9WGR1 whole entry): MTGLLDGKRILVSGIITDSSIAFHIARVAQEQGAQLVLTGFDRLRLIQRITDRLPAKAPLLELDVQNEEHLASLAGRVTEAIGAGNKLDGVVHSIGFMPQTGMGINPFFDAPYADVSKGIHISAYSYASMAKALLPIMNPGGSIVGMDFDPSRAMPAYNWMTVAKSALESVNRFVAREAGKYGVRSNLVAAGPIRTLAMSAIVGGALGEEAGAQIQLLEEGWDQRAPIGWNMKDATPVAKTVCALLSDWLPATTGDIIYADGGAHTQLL
Outline: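 M. tuberculosis InhA screened at 50 μM, and compounds above 70% inhibition also at 5 μM; triclosan positive control; triplicate assays; IC50 from 4-parameter curve fit using at least seven points.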

SMILES | MIC [1] [µM] | fold change (FC) [2] | fold change (FC) [3] | cytotoxicity at 50 ug/ml [4] [%] | IC50 [5] [µM]
Cc1cccnc1NC(=S)Nc1ccc(F)cc1 | 47.9 | – | – | – | –
S=C(NCc1ccccc1Cl)Nc1ccccc1 | > 90.2 | – | – | – | –
Cc1ccc(NC(=S)Nc2ncccc2C)cc1 | 97.3 | – | – | – | –
NNC(=O)c1ccncc1 [ISONIAZID] | 0.36 | 2.5 | 1.4 | – | –
Cc1cccnc1NC(=S)Nc1cc(C(F)(F)F)cc(C(F)(F)F)c1 | > 66 | – | – | – | –
O=C(NCc1ccccc1Br)Nc1ccccc1 | > 82 | – | – | – | –
CC[C@@H](CO)NCCN[C@@H](CC)CO [ETHAMBUTOL] | 7.6 | – | – | – | –
Cc1cccnc1NC(=S)Nc1ccc2ccccc2c1 | > 85.3 | – | – | – | –
Cc1cccnc1NC(=S)Nc1ccc(I)cc1 | 2.11 | – | 2 | 31.2 | –
Cc1cccnc1NC(=S)Nc1ccc(Cl)cc1Cl | 2.5 | 1.4 | 2.3 | 34 | –
Cc1cccnc1NC(=S)Nc1ccccc1C(F)(F)F | > 80.4 | – | – | – | –
O=[N+]([O-])c1ccc(NC(=S)NCc2ccccc2Cl)cc1 | 2.42 | 1.8 | 2.6 | 29.9 | 17.7
Cc1cccnc1NC(=S)Nc1ccc(Br)cc1 | 2.42 | – | – | 30.8 | –
S=C(NCc1ccccc1Br)Nc1ccccc1 | > 77.9 | – | – | – | –
COc1ccc(NC(=S)Nc2ncccc2C)cc1 | 45.8 | – | – | – | –
CO[C@H]1/C=C/O[C@@]2(C)Oc3c(C)c(O)c4c(O)c(c(/C=N/N5CCN(C)CC5)c(O)c4c3C2=O)NC(=O)/C(C)=C\C=C\[C@H](C)[C@H](O)[C@@H](C)[C@@H](O)[C@@H](C)[C@H](OC(C)=O)[C@@H]1C [RIFAMPIN] | 0.12 | – | 1.6 | – | –
O=[N+]([O-])c1ccc(NC(=S)NCc2ccccc2Br)cc1 | 4.26 | – | – | 24.9 | 15.6
Cc1cccnc1NC(=S)Nc1ccccc1 | > 103 | – | – | – | –
O=C(NCc1ccccc1Cl)Nc1ccccc1 | > 95.8 | – | – | – | –
